Experimental findings from ChEMBL document CHEMBL2331322, “Synthesis and antimicrobial activity of some new benzo and naphthonitrile derivatives” (2013) are described below.

Converted amounts (≈) assume the structure as drawn.

Holding throughout (type): functional
Assay [1] has as its system Bacillus subtilis. Put plainly: Antimicrobial activity against Bacillus subtilis after 24 hrs by microdilution susceptibility test. In a few lines: (§1)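 MIC was determined by broth microdilution, using Müller–Hinton broth for bacteria and Sabouraud liquid medium for fungi. Stocks were made in DMF and serially diluted twofold. Wells were inoculated at 10⁶ CFU/mL and plates incubated at 36 °C for 24–48 h, with controls included. Only compounds giving agar-diffusion zones >14 mm were tested.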

Assay [2] has as its system Pseudomonas aeruginosa. In words: Antimicrobial activity against Pseudomonas aeruginosa after 24 hrs by microdilution susceptibility test. In a few lines: as §1
(Dilution methods test growth across graded concentrations, often in twofold steps.)

The subject of assay [3] is Fusarium oxysporum. In words: Antimicrobial activity against Fusarium oxysporum after 48 hrs by microdilution susceptibility test. In a few lines:
as §1

In assay [4] the test system is Pseudomonas aeruginosa. Put plainly: Antimicrobial activity against Pseudomonas aeruginosa at 1 mg/mL after 24 hrs by agar disc diffusion method. The note with it: read-out: DIZ. In a few lines:
(§2)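 Sterile 5 mm filter paper disks were impregnated with test solution in DMF (1 mg/mL) and placed on agar plates seeded with the test organism, in triplicate. Bacteria were incubated at 37 °C for 24 h and fungi for […] (so in the source). The read-out was the average inhibition zone diameter around the disks, in mm.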
For orientation: A growth-free zone around the sample is the usual read-out of agar diffusion tests.

The subject of assay [5] is Bacillus thuringiensis. In words: Antimicrobial activity against Bacillus thuringiensis at 1 mg/mL after 24 hrs by agar disc diffusion method. The note with it: read-out: DIZ. In a few lines:
as §2

For assay [6], the system named is Escherichia coli. Put plainly: Antimicrobial activity against Escherichia coli after 24 hrs by microdilution susceptibility test. In a few lines:
as §1

Assay [7] concerns Bacillus thuringiensis. In words: Antimicrobial activity against Bacillus thuringiensis after 24 hrs by microdilution susceptibility test. In a few lines:
as §1

In assay [8] the test system is Escherichia coli. In words: Antimicrobial activity against Escherichia coli at 1 mg/mL after 24 hrs by agar disc diffusion method. The note with it: read-out: DIZ. In a few lines:
as §2

The subject of assay [9] is Fusarium oxysporum. Put plainly: Antimicrobial activity against Fusarium oxysporum at 1 mg/mL after 48 hrs by agar disc diffusion method. Conditions: read-out: DIZ. In a few lines: as §2
Assay [10] deals with Botrytis fabae. In words: Antimicrobial activity against Botrytis fabae at 1 mg/mL […] by agar disc diffusion method. Conditions: read-out: DIZ.
Assay [11] relates to Bacillus subtilis. In words: Antimicrobial activity against Bacillus subtilis at 1 mg/mL after 24 hrs by agar disc diffusion method. Conditions: read-out: DIZ. In a few lines:
as §2

The test system of assay [12] is Botrytis fabae. Put plainly: Antimicrobial activity against Botrytis fabae after 48 hrs by microdilution susceptibility test. In a few lines:
as §1

As for `N#Cc1ccccc1C(/N=N/c1ccc([N+](=O)[O-])cc1)C(N)=O` (stereo not drawn), the values for the MBC against Bacillus subtilis [1] and against Escherichia coli [6] were 50 µg/mL (≈ 162 µM) and 200 µg/mL (≈ 647 µM), respectively. Moreover, the MIC (as a rule, the smallest concentration in the dilution series that meets the test's criterion for growth inhibition) with Bacillus subtilis [1] came out at 6.25 µg/mL (≈ 20.2 µM); against Pseudomonas aeruginosa [2], 25 µg/mL (≈ 80.8 µM); in the assay on Fusarium oxysporum [3], 12.5 µg/mL (≈ 40.4 µM); against Escherichia coli [6] it was 25 µg/mL (≈ 80.8 µM); in the assay on Bacillus thuringiensis [7], 12.5 µg/mL (≈ 40.4 µM); with Botrytis fabae [12], 12.5 µg/mL (≈ 40.4 µM). For the same molecule, the zone of inhibition at 1000 µg/mL in the assay with Pseudomonas aeruginosa [4] amounted to 16 mm; with Bacillus thuringiensis [5], 35 mm; with Escherichia coli [8] it was 15 mm; in the assay on Fusarium oxysporum [9] it was 35 mm; in the assay on Botrytis fabae [10] it was 38 mm; in the assay on Bacillus subtilis [11] it was 33 mm.
Consider `N#CCc1ccccc1C#N`, for which the MBC against Bacillus subtilis [1] and in the assay on Escherichia coli [6] was 200 µg/mL (≈ 1410 µM) in each case. In addition, the minimum inhibitory concentration (MIC) in the assay on Bacillus subtilis [1] amounted to 100 µg/mL (≈ 703 µM); in the assay with Pseudomonas aeruginosa [2], 100 µg/mL (≈ 703 µM); with Fusarium oxysporum [3], 50 µg/mL (≈ 352 µM); in the assay with Escherichia coli [6], 100 µg/mL (≈ 703 µM); in the assay with Bacillus thuringiensis [7], 50 µg/mL (≈ 352 µM); in the assay on Botrytis fabae [12], 100 µg/mL (≈ 703 µM). Besides, the zone of inhibition at 1000 µg/mL in the assay with Pseudomonas aeruginosa [4] came out at 15 mm; in the assay with Bacillus thuringiensis [5], 15 mm; in the assay with Escherichia coli [8] it was 16 mm; in the assay on Fusarium oxysporum [9], 14 mm; with Botrytis fabae [10], 15 mm; with Bacillus subtilis [11] it was 15 mm.
`N#Cc1ccccc1C(C#N)/N=N/c1ccccc1` (stereo not drawn): the figures for the MBC against Bacillus subtilis [1] and against Escherichia coli [6] were 100 µg/mL (≈ 406 µM) and 200 µg/mL (≈ 812 µM), respectively. In addition, the MIC with Bacillus subtilis [1] is 12.5 µg/mL (≈ 50.8 µM); in the assay with Pseudomonas aeruginosa [2], 12.5 µg/mL (≈ 50.8 µM); against Fusarium oxysporum [3], 12.5 µg/mL (≈ 50.8 µM); in the assay on Escherichia coli [6], 25 µg/mL (≈ 102 µM); with Bacillus thuringiensis [7], 25 µg/mL (≈ 102 µM); in the assay on Botrytis fabae [12], 12.5 µg/mL (≈ 50.8 µM). Moreover, the zone of inhibition at 1000 µg/mL with Pseudomonas aeruginosa [4] turned out to be 30 mm; with Bacillus thuringiensis [5], 30 mm; with Escherichia coli [8] it was 33 mm; with Fusarium oxysporum [9] it was 38 mm; in the assay on Botrytis fabae [10], 40 mm; in the assay on Bacillus subtilis [11], 37 mm.
`N#Cc1ccccc1C(C#N)/N=N/c1ccc(Cl)cc1` (stereo not drawn): the minimum bactericidal concentration (MBC) (usually the lowest tested concentration that kills the bacteria rather than only halting them) was 50 µg/mL (≈ 178 µM) against Bacillus subtilis [1] and 200 µg/mL (≈ 712 µM) in the assay with Escherichia coli [6]. Further, the minimal inhibitory concentration (MIC) in the assay with Bacillus subtilis [1] was 3.12 µg/mL (≈ 11.1 µM); against Pseudomonas aeruginosa [2] it was 12.5 µg/mL (≈ 44.5 µM); against Fusarium oxysporum [3], 6.25 µg/mL (≈ 22.3 µM); against Escherichia coli [6], 6.25 µg/mL (≈ 22.3 µM); with Bacillus thuringiensis [7], 6.25 µg/mL (≈ 22.3 µM); in the assay with Botrytis fabae [12], 6.25 µg/mL (≈ 22.3 µM). The zone of inhibition at 1000 µg/mL in the assay on Pseudomonas aeruginosa [4] was found to be 35 mm; in the assay on Bacillus thuringiensis [5], 38 mm; in the assay with Escherichia coli [8], 37 mm; in the assay with Fusarium oxysporum [9] it was 38 mm; in the assay with Botrytis fabae [10] it was 39 mm; with Bacillus subtilis [11], 42 mm.
For the molecule `Cc1ccc(/N=N/C(C#N)c2ccccc2C#N)cc1` (stereo not drawn), the MBC against Bacillus subtilis [1] stood at 100 µg/mL (≈ 384 µM); in the assay on Escherichia coli [6] it was 200 µg/mL (≈ 768 µM). Besides, the MIC in the assay with Bacillus subtilis [1] was 12.5 µg/mL (≈ 48 µM); with Pseudomonas aeruginosa [2], 25 µg/mL (≈ 96 µM); against Fusarium oxysporum [3], 12.5 µg/mL (≈ 48 µM); against Escherichia coli [6], 25 µg/mL (≈ 96 µM); with Bacillus thuringiensis [7], 25 µg/mL (≈ 96 µM); in the assay on Botrytis fabae [12] it was 25 µg/mL (≈ 96 µM). Besides, the zone of inhibition at 1000 µg/mL in the assay with Pseudomonas aeruginosa [4] worked out at 16 mm; in the assay on Bacillus thuringiensis [5], 33 mm; with Escherichia coli [8], 30 mm; in the assay with Fusarium oxysporum [9] it was 33 mm; in the assay with Botrytis fabae [10], 35 mm; with Bacillus subtilis [11] it was 35 mm.
Take `COc1ccc(/N=N/C(C#N)c2ccccc2C#N)cc1` (stereo not drawn): the MBC was found to be 100 µg/mL (≈ 362 µM) against Bacillus subtilis [1] and 50 µg/mL (≈ 181 µM) in the assay with Escherichia coli [6]. The MIC came to 6.25 µg/mL (≈ 22.6 µM) against Bacillus subtilis [1]; 25 µg/mL (≈ 90.5 µM) with Pseudomonas aeruginosa [2]; 12.5 µg/mL (≈ 45.2 µM) in the assay with Fusarium oxysporum [3]; 12.5 µg/mL (≈ 45.2 µM) in the assay on Escherichia coli [6]; 12.5 µg/mL (≈ 45.2 µM) in the assay with Bacillus thuringiensis [7]; 12.5 µg/mL (≈ 45.2 µM) in the assay on Botrytis fabae [12]. Also, the zone of inhibition at 1000 µg/mL is 30 mm in the assay on Pseudomonas aeruginosa [4]; 36 mm with Bacillus thuringiensis [5]; 35 mm in the assay with Escherichia coli [8]; 37 mm in the assay on Fusarium oxysporum [9]; 38 mm in the assay on Botrytis fabae [10]; 39 mm with Bacillus subtilis [11].
As for `N#Cc1ccccc1C(C#N)/N=N/c1ccc([N+](=O)[O-])cc1` (stereo not drawn), the minimal bactericidal concentration (MBC) came to 50 µg/mL (≈ 172 µM) against Bacillus subtilis [1] and 100 µg/mL (≈ 343 µM) against Escherichia coli [6]. The MIC against Bacillus subtilis [1] stood at 3.12 µg/mL (≈ 10.7 µM); against Pseudomonas aeruginosa [2] it was 6.25 µg/mL (≈ 21.5 µM); against Fusarium oxysporum [3], 6.25 µg/mL (≈ 21.5 µM); in the assay with Escherichia coli [6], 6.25 µg/mL (≈ 21.5 µM); with Bacillus thuringiensis [7], 6.25 µg/mL (≈ 21.5 µM); in the assay with Botrytis fabae [12] it was 6.25 µg/mL (≈ 21.5 µM). Moreover, the zone of inhibition at 1000 µg/mL was 35 mm in the assay on Pseudomonas aeruginosa [4]; 37 mm with Bacillus thuringiensis [5]; 36 mm in the assay with Escherichia coli [8]; 41 mm in the assay on Fusarium oxysporum [9]; 40 mm with Botrytis fabae [10]; 43 mm in the assay with Bacillus subtilis [11].
